Screens deposited in PubChem by several laboratories.
Efa HMGR inh = E. faecalis class II HMG-CoA reductase inhibition; purified E. faecalis HMGR, NADPH absorbance 340 nm kinetic; AID 1066; inhibition, % at 10 µM; actives 0.41% (n = 190,000);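 active means inhibition above a set limit, the median over all tested compounds plus 3 SD, cut at about 9.5% in these data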;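 further: enzyme runs in reverse so mevalonate oxidation gives rising NADPH absorbance; 0% = complete reaction with DMSO and 100% = background rate lacking mevalonate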
EP2 antag = blocks the human prostaglandin E2 receptor EP2; P43116; C6 glioma cells expressing human EP2, cAMP TR-FRET; cells stimulated with saturating PGE2; inhibition, % at 25 µM; actives 0.52% (n = 260,000); AID 1422;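 active means percent inhibition above 40 after rounding to a whole number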;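 further: rat C6 glioma host cells with rolipram phosphodiesterase inhibitor present; the protocol text gives 20 µM as final concentration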
Target sequence (P43116 whole entry, looked up): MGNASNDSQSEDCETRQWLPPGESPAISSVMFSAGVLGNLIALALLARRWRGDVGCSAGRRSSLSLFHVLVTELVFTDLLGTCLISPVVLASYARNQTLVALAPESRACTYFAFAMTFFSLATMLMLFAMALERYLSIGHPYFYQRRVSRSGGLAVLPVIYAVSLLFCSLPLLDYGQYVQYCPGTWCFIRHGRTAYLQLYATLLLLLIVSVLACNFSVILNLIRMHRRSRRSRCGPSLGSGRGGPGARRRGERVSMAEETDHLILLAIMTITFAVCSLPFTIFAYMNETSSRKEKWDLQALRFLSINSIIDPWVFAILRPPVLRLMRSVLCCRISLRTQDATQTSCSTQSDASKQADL
b-catenin transl = beta-catenin nuclear translocation modulation | actives 0.3% (n = 190,000) | HeLa beta-catenin nuclear translocation, immunofluorescence imaging | AID 1665 | nuclear translocation activity, % at 5 µM;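 active means nuclear translocation activity above 50% at 5 µM, with a well cell count of 50 or more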;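 further: per-cell ratio of nuclear to cytoplasmic median beta-catenin stain intensity; plate controls were DMSO negative control for no effect and GSK-3 inhibitor IX positive control for full effect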
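assay system = human HeLa cells, endogenous beta-catenin | times = compound treatment 24 h, 37°C, 5% CO2 | detection = Anti-beta-catenin immunofluorescence on PFA-fixed, Triton-permeabilized cells, DAPI nuclei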
TbHK1 inh = T. brucei hexokinase 1 inhibition | recombinant TbHK1, G6PDH-coupled NADH A340 | actives 0.11% (n = 220,000) | inhibition, % at 10 µM;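 active means inhibition of 50% or more in the single-dose primary screen; inactive means inhibition below 50%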
MT stabilize HCS = stabilizes microtubules in HeLa cells; HeLa tubulin immunostaining HCS, 24 h; share of cells brighter than vehicle mean+2SD; % tubulin-high responders, % at 10 µM; actives 0.83% (n = 200,000); AID 2205;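 active means plate Z-score above 3 for both tubulin-high and condensed-nucleus cell shares, with cell loss under 80%, at 10 µM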;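 further: anti alpha tubulin signal scored within the nucleus-defined area of each cell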
EP2 mod = EP2 receptor (human) modulation; P43116; EP2-expressing cells, cAMP HTRF FRET, PGE2 co-stimulation; induction, % at 25 µM; actives 0.83% (n = 260,000); AID 940;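 active means compounds whose cAMP rise, as percent of the full-agonist control response, exceeds 60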;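 further: rat C6 glioma line stably carrying human EP2 under a CMV promoter; the protocol text gives 20 µM as final concentration; 100% = response of wells given 1 µM PGE2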
An asterisk follows results filed as active; . = no result given; + = active, no number; ! = repeats disagree. Rows were chosen to be rich in hits. Some 2.4% of all compounds tested hit in one or more screens of this group.

SMILES	Efa HMGR inh	EP2 antag	b-catenin transl	TbHK1 inh	MT stabilize HCS	EP2 mod
CC(=O)N/C(=C\c1cccs1)C(=O)O	-9	7	0	17	3	-10
Cc1cccc(CN2C(=O)N/C(=C/c3ccc(C)s3)C2=O)c1	-11	11	67*	-8	53*	-2
Cc1cc(C)n(-c2nc3ccccc3nc2NCCc2ccccc2)n1	0	8	0	-7	3	55
COc1cc(/C=N/Nc2nncn2/N=C/c2ccc(O)c(OC)c2)ccc1O	-4	5	-3	-26	3	12
COc1ccccc1NC(=S)N1CCCc2ccccc21	16*	6	-4	-2	3	-14
CCOc1ccc(NC(=O)c2ccccc2SC)cc1	.	4	-1	-1	.	-21
COc1cccc(C(O)CN2CCC(O)(c3ccccc3F)CC2)c1 (stereo not given)	.	6	.	.	.	-42
COc1ccc(-n2nnnc2SCC(=O)Nc2cc(C)on2)c(OC)c1	.	13	.	.	.	-74
CCCCc1nc2sc3c(=O)[nH]cnc3c2c2c1CCCC2	.	10	2	-13	.	61*
Cn1c(SCC(=O)Nc2ccc3c(c2)OCO3)nnc1-c1ccco1	.	6	.	.	.	18
CCOC(=O)c1c(NC(=O)COc2cccc3c2CCN(Cc2ccc(F)cc2)C3=O)sc2c1CCC2	3	6	0	-2	2	31
Cc1ccc2cc(CN(CC3CCCO3)C(=S)Nc3ccc(F)cc3)c(=O)[nH]c2c1 (stereo not given)	.	15	.	.	.	-12
CC(=O)Nc1ccc(N2CCCCC2)c(C(=O)Nc2cccc(C)c2)c1	-6	13	1	-7	3	62*
Cc1cnccc1CN(C)Cc1cn(C)nc1-c1cccc(Cl)c1	1	7	1	3	1	-2
Cc1ccccc1NC(=S)N(CCN1CCCCCC1)Cc1cccs1	10*	16	3	-8	2	0
Nc1nc2c(ncn2[C@@H]2CC[C@@H](CO)O2)c(=O)n1C(=O)c1ccccc1	.	57*	.	.	.	-4
CN(C[C@H](Cc1ccccc1)N(C[C@@H](Cc1cccc2ccccc12)N(CCc1ccccc1)N=O)N=O)N=O	-1	8	0	-3	3	21
Clc1cccc(Cl)c1/C=N\Nc1nccs1	-1	17	1	-7	2	31
COCCCN(C(C)=O)c1nc(-c2ccc(OC)cc2)cs1	-2	8	0	-6	23*	8
CCOc1ccc2nc(-c3ccccc3)[nH]c2c1	-1	9	78*	-12	42*	-24
CCC(c1nnnn1C(C)(C)CC)N(Cc1ccco1)Cc1cc2cc(C)ccc2[nH]c1=O (stereo not given)	.	7	.	.	.	90*
Cc1cc(C)c(NC(=O)CSc2nc(COc3ccccc3)nc3ccccc23)c(C)c1	-4	39	-5	-6	4	40
CCOC(=O)c1c(NC(=S)N2CCN(C)CC2)sc2c1CCN(C(=O)OCC)C2	.	9	1	-24	.	32
CCCN1C/C(=C/c2ccc3c(c2)OCO3)C(=O)/C(=C/c2ccc3c(c2)OCO3)C1	-5	9	1	-11	4	38
CCCC(=O)NC(c1ccc(OC)cc1)c1ccc2cccnc2c1O (stereo not given)	-2	10	0	-4	8.7*	14
SMILES	Efa HMGR inh	EP2 antag	b-catenin transl	TbHK1 inh	MT stabilize HCS	EP2 mod
COc1ccc(Nc2oc(-c3ccc(Cl)cc3)nc2C#N)cc1	0	9	63*	-12	39*	-46
CC(C)CC(=O)NC(=S)Nc1cccc2nsnc12	1	24	-3	-1	3	10
CCOC(=O)c1c(NC(=O)CN2CCN(C)CC2)sc(C(=O)Nc2ccccc2)c1C	9	9	-1	-9	36*	-33
Cn1ccc(C2c3cc4c(cc3CCN2S(=O)(=O)c2ccccc2)OCO4)n1 (stereo not given)	.	6	.	.	.	13
CC1(C)Cc2ccccc2C(C(=O)Nc2ccccc2Cl)N1 (stereo not given)	.	10	.	.	.	63*
COCCNC(=O)Cn1nc2c3ccccc3nc(Cc3ccccc3)n2c1=O	.	.	.	.	.	-7
COc1cc(S(=O)(=O)n2c(C)nc3ccccc32)ccc1F	-2	12	.	-1	28*	31
COc1cccc(/C=N/n2c(-c3n[nH]c4c3CCC4)n[nH]c2=S)c1O	-4	8	1	-3	5	24
Nc1c2c(=O)oc(-c3ccccc3)cc2nn1-c1ccccc1	-6	.	.	-6	29*	29
CC(=O)c1cccc(NC(=O)C2CCN(S(=O)(=O)c3ccc(-n4cnnn4)cc3)CC2)c1	.	6	.	.	.	-39
O=C(Nc1nc(-c2ccc(-c3ccccc3)cc2)cs1)C1CCCO1 (stereo not given)	-1	7	.	-17	42*	28
CCCn1c(=O)[nH]c(=O)c2c(C(F)(F)F)cc(-c3ccc(C)cc3)nc21	-6	9	2	1	2	40
CC(=O)C1=C(Nc2ccccc2)CC(C)(O)C(C(C)=O)C1c1ccccc1 (stereo not given)	.	6	0	-40	.	-13
COc1ccc(Cl)cc1NC(=O)CSc1n[nH]c(-c2ccccc2O)n1	.	14	.	.	.	-68
CC(C)(C)NC(=O)Cn1cc(C(=O)C2CC2)c2ccccc21	.	7	.	.	.	-20
CCOc1ccccc1C1CC(=O)Nc2cc3c(cc21)OCCO3 (stereo not given)	-2	5	1	3	14	12
Cc1c(Cl)sn(-c2ccc(Cl)cc2)c1=O	2	117*	3	35	3	-59
CC(=O)NCC1COc2ccccc2O1 (stereo not given)	.	54*!	1	9	.	-5
OCCN(Cc1cccnc1)Cc1cccn1-c1ccccc1Cl	.	2	.	.	.	-2
Cc1cc(N/N=C/c2ccccc2)nc(N2CCOCC2)n1	.	8	0	-58	.	-13
COc1c(C)cccc1C(=O)NC(=S)Nc1cccc2nsnc12	-6	129*	0	-3	2	-80
COc1ccc(/C=N/n2c(SC)nnc2-c2ccccc2)cc1C	1	16	2	-5	27*	12
COc1cccc2c1C(=O)C=C(C)C2=O	-5	21	-2	47	2	-64
CC1CN(c2ccc([N+](=O)[O-])cc2C#N)CC(C)O1 (stereo not given)	3	1	3	-11	5	-5
COc1cccc(N(CC(=O)NCc2ccc3c(c2)OCO3)S(C)(=O)=O)c1	.	4	.	.	.	-15
COc1ccc(NC(=S)NNC(=O)c2ccccc2OC(F)F)cc1	-6	5	16	-4	36*	10
Clc1ccccc1Cn1nnc2c(N3CCCc4ccccc43)ncnc21	.	22	.	.	.	56
O=C(N/C=N/OCc1ccc(Cl)cc1Cl)NOCc1ncc(C(F)(F)F)cc1Cl	-6	5	-1	10	2	61*
O=C(CC(=O)NN=C1CCCCCC1)NCc1cccnc1	15*	1	-3	1	3	13
CCOc1cccc2sc(NN)nc12	-6	7	-1	-2	1	-17
